Data reported in the RNAGym collection of RNA variant scans (doi:10.1101/gad.245936.114).
Variants at the floor of the assay were thinned out.

B1: tRNA (parent)
chain: CUCUCGGUAGCCAAGUUGGUUUAAGGCGCAAGACUUUAAUUUAUCACUACGAAAUCUUGAGAUCGGGCGUUCGACUCGCCCCCGGGAGAUUUUUUCCUCGAGCAA

Variants of: B1
Test: nonsense suppression (GFP-seq) (ratio to wild type); higher = more function; SUP4oc tRNA, yeast GFP reporter sort-seq
How it was run: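 To measure nonsense suppression, tRNA variants from a library carrying ~3% random mutations were integrated into the yeast genome alongside RFP and a GFP ochre reporter under galactose control. Growth took place in raffinose/galactose medium supplemented with 80 mg/L adenine, followed by sorting into GFP/RFP bins and Illumina sequencing of each bin (phred ≥30). For each variant with ≥100 reads and ≥30 cells, the bin median GFP/RFP values were weighted by its estimated cell share per bin and referenced to the unmutated parent tRNA.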
With CUCUUGGUAGCCAAGUUGGUUCAAGGCGCAAGACUUUAAUUUAUCACUACGAAAUCCUGAGAUCGGGCGUUCGCCUCGCCCCCGGGAGAUUUUUUCCUCGAGCAA [C5U U22C U57C A74C] the nonsense suppression was at most 0.026. In the case of CUCUCGGUAGCCAAGUUGGUUUAAAUCGCAAGACUUUAAUUUAUCACUACGAAAUGUUGAGAUCGGGCGUUCGACUCGCCCCCGGGAGAUUUUUUCCUCGAGCAA [G25A G26U C56G], the nonsense suppression is reported as 0.0585. CUCACGGUAGCCAAGUAGGUUUAAGGCGCAAGACUUUAAUUUAUCACUACGAAAUCUUGAGAUCGGGCGUUCGACUCGCCCCCGGGAGAUUUUUUCCUCGAGCAA [U4A U17A] gave a nonsense suppression of 0.174. Work on CUCACGGUAGCCAGGUUGGUUUAAGGCGCAAGACUUUAAUUUAUCACUACGAAAUCUUGAGAUCGGGCGUUCGACUCGCCCCCGGGAGAUUUUUUCCUCGAGCAA [U4A A14G] yielded a nonsense suppression of 0.0942. With CUCUCGGUAGCCAAGUUGGUUUAAGGCGCAAGUCUUUAAUUUAUCACUACGAAAUCUUGAGAUCGGGCGUUCGACUCGCCCCCGGGAGAUUUUUUCCUCGAGCAA [A33U] the nonsense suppression was 0.0699. CUCUCGGUAGCCAAGUUGGUUUAAGGCGCAAGACUUUAAUUUAUCACUACGAAAUCUUGAGAUCGGGCGUUCGACUCGCCCCUGGAAGAUUUUUUCCUCGAGCAA [C83U G86A] showed a nonsense suppression of at most 0.026. Work on CCCUCGGUAGCCAAGGUGGUUUAAGGCGCAAGACUUUAAUUUAUCACUACGAAAUCUUGAGAUCGGGCGUUCGACUCGCCCCCGGGAGAUUUUUUCCUCGAGCAA [U2C U16G] yielded a nonsense suppression of 0.168. Work on CUCUCGGUAGCCAAGUUGCUUUAAGGCGCAAGACUUUAAUUUAUCACUACGAAAUCUUGAGACCGGGCGUUCGACUCGCCCCAGGGAGAUUUUUUCCUCGAGCAA [G19C U63C C83A] yielded a nonsense suppression of 0.789. CUCUCGGUAGCCAAGUUGGAUUAAGGCGCAAGACUUUAAUUUAUCACUACGAAAUCUUGAGACCGGGCGUUCGACUCGCCCCCGGGAGAUUUUUUCCUCGAGCAA [U20A U63C] gave a nonsense suppression of 0.191. With CUCUCGGUAGCCAAGUUGGUUUAAGGCGCAAGACUUUAAUUUAUCACUACGAAAUGUUGAGGUCGGGCGUUCGACUCGCCCCCGGGAGAUUUUUUCCUCGAGCAA [C56G A62G] the nonsense suppression was at most 0.026. Variant CUCUCGGUAGCUAAGUUGGUUUAAGGCGCAAGACUUUAAUUUAUCACUACGAAAUCUUGAGAUAGGGCGUUCGACUCGCCCCCGGGAGAUUUUUUCCUCGAGCAA [C12U C64A] has a nonsense suppression of at most 0.026. CUUUCGGUAACCAAGUUGGUUUAAGGCGCAAGACUUUAAUUUAUCACUACGAAAUCUUGAGAUCGGGCGUUCGACUCGCCCCCGGGAGAUUUUUUCCUCGAGCAA [C3U G10A] showed a nonsense suppression of 0.0262. For CUCGCGGUAGCCAAGUUGGUUUAAGGCGCAAGACUUUAAUUUAUCACUACGAAAUCUUGCGAUCGGGCGUUCGACUCGCCCCCGAGAGAUUUUUUCCUCGAGCAA [U4G A60C G85A], the nonsense suppression was at most 0.026. In the case of CUCUCGGUAGCCAAGUUGGUUUAAGGCGCAAGACUUUAAUUUAUCACUACGAAUUCUUGAGAGCGGGCGUUCGACUCGCCCCCGGGAGAUUUUUUCCUCGAGCAA [A54U U63G], the nonsense suppression is reported as 0.659. Variant CUCUCGGUAGCCAAGUUGGUUUAAGGUGCAAGACUUUAAUUUAUCACUACGAAAUCUUGAGAUCGGGCGUUCGACUCGCCCCCGGGAGAUUUUUUCCUCGAGCAA [C27U] has a nonsense suppression of 0.183. For CUCUCGGUAGCCAAGUUGGUUUAAGGCGCAAGACGUUAAUUUAUCACUACGAAAUCUUGAGAUCGGGCGUUCGACUCGCCCCCGUGAGAUUUUUUCCUCGAGCAA [U35G G85U], the nonsense suppression was at most 0.026. CUCUCGGUAGCCAAGUUGGUUUAAGGCGCGAGACUUUAAUUUAUCACUACGAAAUCUUGAGAUCGGGCGUUCGACUCGCCCUCGGGAGAUUUUUUCCUCGAGCAA [A30G C82U] showed a nonsense suppression of 0.0497. In the case of GUCUCGGUAGCCAAGUUGGUUUAAGGCGCAAGACUUUAAUUUAUCACUACGAAAUCUUGAGAUAGGGCGUUCGACUCGCCCCCGGGAGAUUUUUUCCUCGAGCAA [C1G C64A], the nonsense suppression is reported as at most 0.026. Variant CUCUCGGUAGCCAAGUUGGGUUAAGGCGCAAGACUUUAAUUUAUCACUACGAAAUCUUGAGAUCGGGCGUUCGACUCGGCCCCGGGGGAUUUUUUCCUCGAGCAA [U20G C79G A87G] has a nonsense suppression of at most 0.026. CUCUCGGUAGCCGAGUUGGAUUAAGGCGCAAGACUUUAAUUUAUCACUACGAAAUCUUGAGAUCGGGCGUUCGACUCGCCCCCGGGAGAUUUUUUCCUCGAGCAA [A13G U20A] showed a nonsense suppression of 0.0339. CUCUCGGUAGCCAAGUUGGUUUACGGCGCAAGACUUUAAUUUAUCACUACGAAAUCUUGAGAUCGGGCGUUUGACUCGCCCCCAGGAGAUUUUUUCCUCGAGCAA [A24C C72U G84A] gave a nonsense suppression of at most 0.026. Variant CUCUCGGUUGCCAAGUUGGUUUAAGGCGCAAGACUUUAAUUUAUCACUACGAAAUCUUGAGAUCGGGCGUUCGAUUCGCCCCCGGGAGAUUUUUUCCUCGAGCAA [A9U C75U] has a nonsense suppression of 0.656. Variant CUCUCGGUAGCCAAGUUGGUUUAAGGCGCAAGACUUUAAUUUAUCACUACGAAAUCUUGACAUCGGGCGUUCGACUCGCCCCCGGGAGAUUUUUUCCUCGAGCAA [G61C] has a nonsense suppression of 1.14. CUCUCGGUAGCCAAGUUGGUUUAAGGCGCAAGACUUUAAUUUAUCACUACGAAAUCUUGUGAUCGGGCGUUCGACUCCCCCCCGAGAGAUUUUUUCCUCGAGCAA [A60U G78C G85A] gave a nonsense suppression of 1.16. Variant CUCUCGGUAGCCAAGUUGGUUUAAGGCCCAAGACUUUAAUUUAUCACUACGAAAUCUUAAGAUCGGGCGUUCGACUCGCCCCCGGGAGAUUUUUUCCUCGAGCAA [G28C G59A] has a nonsense suppression of at most 0.026. Variant CUCUCGGUAGCCAAGUUGGUGUAAGGCGCAAGGUUUUAAUUUAUCACUACGAAAUCUUGAGAUCCGGCGUUCGACUCGCCCCCGGGAGAUUUUUUCCUCGAGCAA [U21G A33G C34U G65C] has a nonsense suppression of at most 0.026. CUCACGGUAGCCAAGGUGGUUUAAGGCGCAAGACUUUAAUUUAUCACUACGAAAUCUUGAGAUCGGGCGUUCGACUCGCCCCCGGGAGAUUUUUUCCUCGAGCAA [U4A U16G] showed a nonsense suppression of 0.247.
